Like-named read-outs stand apart in the source and are kept apart here.
Key:
[1] = cited from earlier work
[2] = Population pharmacokinetic analysis; format: in vivo, healthy Chinese adult volunteers
Outline: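 Pooled plasma data from 128 subjects were fitted by SAEM with a two-compartment model: first-order elimination, two deposit absorption compartments, lag times. Parameters were log-normal with exponential IIV, and proportional, additive and combined residual errors were tested. Stepwise covariate search used p<0.05 forward and p<0.01 backward. Sex, age, WT and BMI were tested on CL/F and volume. Food (0 fasted, 1 fed) was tested on absorption parameters. Evaluation used AIC, OFV, GOF, VPC (1000 simulations) and NPDE.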

[3] = fractional difference of race, relative to Chinese model; cited from earlier work
[4] = Reported food effect study in Caucasian population; format: in vivo, healthy Caucasian subjects; conditions: average of the 40 mg and 120 mg group, observed data of ref 22
[5] = format: in vivo, healthy Chinese adult volunteers; conditions: for subjects whose concentration-time curves displayed multiple peaks: fasting state
Outline: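 Two open-label BE studies in healthy Chinese adults, each giving one reference tablet dose (20 mg or 80 mg) with 240 mL water. Subjects either fasted ≥10 h pre-dose or ate a high-fat, high-calorie meal (800–1000 kcal) within 30 min of dosing. Blood was drawn from 30 min pre-dose to 48 h post-dose. Plasma was separated at 3000 rpm, stored at −70 °C, and assayed by LC-MS/MS. Cmax, tmax and AUCs came from non-compartmental analysis.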

[6] = set-up: species or system healthy Caucasian subjects; conditions: Caucasian
Outline: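 Monte Carlo simulation from the final Chinese-population model, with CL/F raised and relative bioavailability lowered per earlier published race covariate estimates. The 24 simulated Caucasian subjects had demographics matching a reported food-effect study.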

[7] = cited from earlier work; remark: listed apart in the source
[8] = humans, cited from earlier work
[9] = cited from earlier work; remark: listed apart in the source
[10] = fasted, average of the 40 mg and 120 mg group

estimated CL/F for healthy Chinese subjects ([2]; PopPK final model): 6.14 L/h
CL/F, final model estimate (RSE%) ([2]; apparent clearance): 6.14 (2.26) L∙h^−1
Vc/F, final model estimate (RSE%) ([2]; apparent distribution volume of central compartment): 10.38 (2.07) L
Vp/F, final model estimate (RSE%) ([2]; apparent distribution volume of peripheral compartment): 10.22 (3.21) L
WT_Vc/F, final model estimate (RSE%) ([2]; covariate coefficient of body weight on Vc/F): 0.58 (27.9)
WT_Vp/F, final model estimate (RSE%) ([2]; covariate coefficient of body weight on Vp/F): 1.15 (22.5)
Food_Tlag1, final model estimate (RSE%) ([2]; covariate coefficient of fed state on Tlag1): 0.73 (18.2)
Food_ka1, final model estimate (RSE%) ([2]; covariate coefficient of fed state on ka1): −2.04 (8)
Food_ka2, final model estimate (RSE%) ([2]; covariate coefficient of fed state on ka2): −1.08 (19.9)
reduction of ka1 by food ([2]; fed vs fasted, final model): 87%
reduction of ka2 by food ([2]; fed vs fasted, final model): 66%
ka1, final model estimate (RSE%) ([2]; first-order absorption rate constant of first depot, fasted state): 4.02 (11.4) h^−1
ka2, final model estimate (RSE%) ([2]; first-order absorption rate constant of second depot, fasted state): 4.34 (15.6) h^−1
F1, final model estimate (RSE%) ([2]; fraction of absorbed febuxostat from first depot): 0.51 (3.7)
Q/F, final model estimate (RSE%) ([2]; in vivo): 1.93 (4.25) L∙h^−1
Tlag1, final model estimate (RSE%) ([2]; lag time of first depot, fasted state): 0.22 (8.93) h
Tlag2, final model estimate (RSE%) ([2]; lag time of second depot): 0.92 (7.63) h
fed/fasted ratio of observed mean AUC [4]: 0.83
fed/fasted ratio of observed mean Cmax [4]: 0.60
fed/fasted ratio of observed mean Tmax [4]: 1.87
Cmax (mean ± SD) ([5]; 20 mg single oral dose, fasting (n=36), plasma): 1091 ± 301.0 ng/mL
subjects whose concentration-time curves displayed multiple peaks ([5]; 20 mg, may be overestimated): approximately 75.0%
Tmax (median, range) ([5]; 80 mg single oral dose, fed (n=30), plasma): 1.75 (0.75, 4.00) h
subjects whose concentration-time curves displayed multiple peaks ([5]; 80 mg, may be overestimated): ~80.6%
curves showing multiple peaks ([5]; fed study, may be overestimated): about 40%
Tmax ([5]; human, plasma, po, 20 mg): 1.25 h
predicted fed/fasted ratio of AUC ([6]; simulated): 1.02
predicted fed/fasted ratio of Cmax ([6]; simulated): 0.68
predicted fed/fasted ratio of Tmax ([6]; simulated): 1.53
ratio of mean predicted and observed AUC [6, 10]: 0.92
ratio of mean predicted and observed Cmax [6, 10]: 0.81
ratio of mean predicted and observed Tmax [6, 10]: 1.41
ratio (predicted/observed) of AUC ([6]; fed state): 1.13
ratio (predicted/observed) of Cmax ([6]; fed state): 0.92
ratio (predicted/observed) of Tmax ([6]; fed state): 1.13
Structure (SMILES): Cc1nc(-c2ccc(OCC(C)C)c(C#N)c2)sc1C(=O)O [febuxostat, 2-[3-cyano-4-(2-methylpropoxy)phenyl]-4-methylthiazole-5-carboxylic acid]
CL/F estimate for healthy Australian subjects [1]: 6.91 L/h
decrease of bioavailability applied for Caucasian subjects [3]: 46%
solubility in methanol ([7]; methanol): slightly soluble
solubility in water ([7]; water): practically insoluble
extent of metabolism by glucuronidation [8]: up to 40%
time to reach maximum plasma concentrations (Cmax) ([8]; oral administration, fasting condition): 0.5 ~ 1.5 h
CL/F reported by Rekić et al. [9]: 14.58 L/h

From publication PMC11348603 (BMC Pharmacology & Toxicology, 2024)
